The values below come from ChEMBL document CHEMBL1156266, “Antisense oligonucleotides containing conformationally constrained 2',4'-(N-methoxy)aminomethylene and 2',4'-aminooxymethylene and 2'-O,4'-C-aminomethylene bridged nucleoside analogues show improved potency in animal models” (J Med Chem, 2010).

By ED50 is commonly meant the dose at which the effect has come halfway, by size or by number of responders. As a reminder, the IC50 is the concentration that gives 50% inhibition. Low values mean greater potency in that assay, high ones weaker potency in that assay. Broadly, the Tm is the temperature at which the thermal transition is half complete.

The test system of data set [1] is Mus musculus. Put plainly: Toxicity in BALB/c mouse assessed as increase in liver weight at 0.5 to 14.6 mg/kg, ip administered twice a week for 3 weeks measured after 72 hrs of last dose. The data set is classed as organism-based. Set-up: dose 0.5-14.6 mg/kg, route intraperitoneal. The following applies: in vivo. The gist of the method: (§1)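 Male Balb/c mice, ip ASO in PBS twice weekly for 3 weeks at four dose levels. Body weight recorded before each dose. Killed 3 days after last dose. Organ weights normalized to body weight, expressed relative to the saline-treated group.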

In data set [2] the test system is Mus musculus. Put plainly: Toxicity in BALB/c mouse assessed as effect on body weight at 0.5 to 14.6 mg/kg, ip administered twice a week for 3 weeks measured after 72 hrs of last dose. The data set is classed as organism-based. Also noted: dose 0.5-14.6 mg/kg, route intraperitoneal. Conditions: in vivo. The gist of the method:
as §1

Data set [3] concerns Mus musculus. The experiment in a line: Reduction in PTEN mRNA expression in ip dosed BALB/c mouse liver administered twice a week for 3 weeks measured after 72 hrs of last dose by RT-PCR analysis. The data set is classed as functional. The essentials:
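Male Balb/c mice, 6-week-old, ASO in PBS ip twice weekly for 3 weeks, four dose levels. Killed 72 h after last dose. Liver homogenized in guanidine isothiocyanate buffer, RNA column-purified. PTEN RNA by fluorescence qRT-PCR, normalized to cyclophilin A. Errors are SD.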

A short description of data set [4]: Reduction in PTEN mRNA expression in mouse bEND.3 cells after 24 hrs by qRT-PCR analysis. The data set is classed as functional, cell-based. The following applies: for IC50: BEND3, 24 h. The gist of the method:
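bEnd.3 cells in DMEM/10% FBS, seeded at 1 × 10^4 cells/well the day before. Transfected 4 h at 37 °C with Lipofectin 3 μg/mL in OptiMEM, eight 1:2 dilutions (40 nM to 312.5 pM), then refed with complete medium for 24 h. PTEN RNA by qRT-PCR, normalized to cyclophilin A, as % untreated control. Triplicate plates. IC50 from sigmoidal fit, top 100%, bottom 0%.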
In general terms: Quantitative PCR measures a nucleic acid by following its amplification.

The test system of the next data set is Liver. Put plainly: Drug level in BALB/c mouse liver assessed per gram of tissue at 37 mg/kg, ip administered once a week for 3 weeks measured after 72 hrs of last dose. The data set is classed as ADME, organism-based. Set-up: dose 37 mg/kg, route intraperitoneal. The following applies: in vivo.
Data set [5] deals with Mus musculus. Put plainly: Hepatotoxicity in BALB/c mouse assessed as increase in liver ALT level at 0.5 to 14.6 mg/kg, ip administered twice a week for 3 weeks measured after 72 hrs of last dose. The data set is classed as toxicity, organism-based. Set-up: dose 0.5-14.6 mg/kg, route intraperitoneal. Conditions: in vivo. The gist of the method:
(§2)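 Male 6-week-old Balb/c mice dosed ip in PBS twice weekly for 3 weeks: 0.7–23 mg/kg (four levels) or 0.5–14.6/14.8 mg/kg. Killed 72 h after final dose. Plasma from cardiac-puncture blood, ALT on clinical bioanalyzer. Errors are SD.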

In a further data set the test system is Nucleic Acid. The experiment in a line: Binding affinity to mouse PTEN mRNA assessed as melting temperature at 4 uM by thermal denaturation assay. The data set is classed as nucleic-acid assay. The essentials:
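Duplex with complementary length-matched RNA; UV absorbance versus temperature curves in 100 mM Na+, 10 mM phosphate, 0.1 mM EDTA, 4 μM each strand. Tm is the average of two experiments.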

Data set [6] relates to Mus musculus. The experiment in a line: Hepatotoxicity in BALB/c mouse assessed as liver ALT level at 0.7 to 23 mg/kg, ip administered twice a week for 3 weeks measured after 72 hrs of last dose. The data set is classed as toxicity, organism-based. Set-up: dose 0.7-23 mg/kg, route intraperitoneal. Conditions: in vivo. The gist of the method:
as §2

Data set [7] deals with Mus musculus. Put plainly: Toxicity in BALB/c mouse assessed as effect on liver weight at 0.7 to 23 mg/kg, ip administered twice a week for 3 weeks measured after 72 hrs of last dose. Also noted: dose 0.7-23 mg/kg, route intraperitoneal. The data set is classed as organism-based. The following applies: in vivo. The essentials:
as §1

Data set [8] relates to Mus musculus. Put plainly: Toxicity in BALB/c mouse assessed as effect on kidney weight at 0.7 to 23 mg/kg, ip administered twice a week for 3 weeks measured after 72 hrs of last dose. The data set is classed as organism-based. Set-up: dose 0.7-23 mg/kg, route intraperitoneal. Conditions: in vivo. The gist of the method:
as §1

Data set [9] concerns Mus musculus. Put plainly: Toxicity in BALB/c mouse assessed as effect on body weight at 0.7 to 23 mg/kg, ip administered twice a week for 3 weeks measured after 72 hrs of last dose. The data set is classed as organism-based. Conditions: in vivo. Also noted: dose 0.7-23 mg/kg, route intraperitoneal. The gist of the method:
as §1

For `Cc1cn([C@@H]2O[C@]3(CO)CO[C@@H]2[C@@H]3OP(O)(=S)OC[C@]23CC([C@H](n4cc(C)c(=O)[nH]c4=O)O2)[C@@H]3OP(O)(=S)OC[C@H]2O[C@@H](n3cc(C)c(=O)[nH]c3=O)C[C@@H]2OP(O)(=S)OC[C@H]2O[C@@H](n3cnc4c(N)ncnc43)[C@H](O)[C@@H]2OP(O)(=S)OC[C@H]2O[C@@H](n3cnc4c(=O)[nH]c(N)nc43)[C@H](O)[C@@H]2OP(O)(=S)OC[C@H]2O[C@@H](n3ccc(N)nc3=O)[C@H](O)[C@@H]2OP(O)(=S)OC[C@H]2O[C@@H](n3cnc4c(N)ncnc43)[C@H](O)[C@@H]2OP(O)(=S)OC[C@H]2O[C@@H](n3ccc(N)nc3=O)[C@H](O)[C@@H]2OP(O)(=S)OC[C@H]2O[C@@H](n3cc(C)c(=O)[nH]c3=O)C[C@@H]2OP(O)(=S)OC[C@H]2O[C@@H](n3cnc4c(=O)[nH]c(N)nc43)[C@H](O)[C@@H]2OP(O)(=S)OC[C@H]2O[C@@H](n3cnc4c(=O)[nH]c(N)nc43)[C@H](O)[C@@H]2OP(O)(=S)OC[C@H]2O[C@@H](n3ccc(N)nc3=O)[C@H](O)[C@@H]2OP(O)(=S)OC[C@]23CO[C@@H]([C@H](n4cc(C)c(N)nc4=O)O2)[C@@H]3OP(O)(=S)OC[C@]23CC([C@H](n4cc(C)c(=O)[nH]c4=O)O2)[C@@H]3O)c(=O)nc1N` (some centres undefined), the Activity entry in the data set with Mus musculus [1], in the data set on Mus musculus [2] and in the data set on Mus musculus [5] was “Toxic” in each case. This compound also yielded a median effective dose (ED50) with Mus musculus [3] of 3 mg/kg. The compound also came in with an IC50 in data set [4] of 1.3 nM. In addition, the Drug uptake with Liver amounted to 30 µg/g.

`COCCO[C@@H]1[C@H](OP(O)(=S)OC[C@H]2O[C@@H](n3cc(C)c(=O)[nH]c3=O)C[C@@H]2OP(O)(=S)OC[C@H]2O[C@@H](n3cnc4c(=O)[nH]c(N)nc43)[C@H](OCCOC)[C@@H]2OP(O)(=S)OC[C@H]2O[C@@H](n3cc(C)c(N)nc3=O)[C@H](OCCOC)[C@@H]2OP(O)(=S)OC[C@H]2O[C@@H](n3cc(C)c(=O)[nH]c3=O)C[C@@H]2OP(O)(=S)OC[C@H]2O[C@@H](n3cnc4c(N)ncnc43)[C@H](O)[C@@H]2OP(O)(=S)OC[C@H]2O[C@@H](n3cnc4c(=O)[nH]c(N)nc43)[C@H](O)[C@@H]2OP(O)(=S)OC[C@H]2O[C@@H](n3cc(C)c(N)nc3=O)C[C@@H]2OP(O)(=S)OC[C@H]2O[C@@H](n3cc(C)c(N)nc3=O)C[C@@H]2OP(O)(=S)OC[C@H]2O[C@@H](n3cc(C)c(=O)[nH]c3=O)C[C@@H]2OP(O)(=S)OC[C@H]2O[C@@H](n3cc(C)c(N)nc3=O)C[C@@H]2OP(O)(=S)OC[C@H]2O[C@@H](n3cc(C)c(=O)[nH]c3=O)C[C@@H]2OP(O)(=S)OC[C@H]2O[C@@H](n3cnc4c(=O)[nH]c(N)nc43)[C@H](O)[C@@H]2OP(O)(=S)OC[C@H]2O[C@@H](n3cnc4c(=O)[nH]c(N)nc43)[C@H](O)[C@@H]2OP(O)(=S)OC[C@H]2O[C@@H](n3cnc4c(N)ncnc43)[C@H](O)[C@@H]2OP(O)(=S)OC[C@H]2O[C@@H](n3cc(C)c(=O)[nH]c3=O)C[C@@H]2OP(O)(=S)OC[C@H]2O[C@@H](n3cc(C)c(=O)[nH]c3=O)C[C@@H]2OP(O)(=S)OC[C@H]2O[C@@H](n3cc(C)c(=O)[nH]c3=O)C[C@@H]2OP(O)(=S)OC[C@H]2O[C@@H](n3cnc4c(=O)[nH]c(N)nc43)[C@H](OCCOC)[C@@H]2OP(O)(=S)OC[C@H]2O[C@@H](n3cnc4c(N)ncnc43)[C@H](OCCOC)[C@@H]2O)[C@@H](CO)O[C@H]1n1cc(C)c(N)nc1=O` (some centres undefined) registered an ED50 with Mus musculus [3] of 10 mg/kg. Besides, the melting temperature (Tm) in the data set with Nucleic Acid came out at 67.9 °C. Besides, the Activity entry is “Dose-dependent effect” in data set [4]; “Non-toxic” with Mus musculus [6]; “Non-toxic” in the data set with Mus musculus [7]; “Non-toxic” in the data set with Mus musculus [8]; “Non-toxic” in the data set with Mus musculus [9]. The IC50 in data set [4] stood at 1 nM.
